# From ChEMBL document CHEMBL1806473, “Structure-based optimization of click-based histone deacetylase inhibitors” (Eur J Med Chem, 2011)
# Columns and labels:
# [1] = system: SNB-19; experiment: Cytotoxicity against human SNB19 cells; type: cell-based
# How it was run: (§1)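 Screened by NCI in its in vitro disease-oriented human tumour cell line panel. Compounds tested at five concentrations (100, 10, 1.0, 0.1 and 0.01 μM). Growth read by sulforhodamine B (SRB) signal. GI50 is the concentration reducing growth of treated cells to half that of control cells during the drug incubation.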
# [2] = system: TK-10; experiment: Cytotoxicity against human TK10 cells; type: cell-based; how it was run: as §1
# [3] = system: KM12; experiment: Cytotoxicity against human KM12 cells; type: cell-based
# [4] = system: ACHN; experiment: Cytotoxicity against human ACHN cells; type: cell-based
# [5] = system: IGROV-1; experiment: Cytotoxicity against human IGROV1 cells; type: cell-based
# [6] = system: UACC-257; experiment: Cytotoxicity against human UACC257 cells; type: cell-based; how it was run: as §1
# [7] = system: HCT-15; experiment: Cytotoxicity against human HCT15 cells; type: cell-based
# How it was run: (§2)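 Tested in the NCI in vitro disease-oriented human tumour cell line screen, with screening performed by NCI. Growth was read by SRB signal over the drug incubation period at five concentrations: 100, 10, 1.0, 0.1 and 0.01 μM. GI50 is the concentration that reduces growth of treated cells to half that of control cells.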
# [8] = system: CCRF-CEM; experiment: Antiproliferative activity against human CCRF-CEM cells by SRB assay; type: functional
# How it was run: (§3)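 Tested in the NCI in vitro human tumor cell line screen, run by the National Cancer Institute. Each compound was given at five concentrations (100, 10, 1.0, 0.1 and 0.01 μM). GI50 is the drug concentration that reduces growth of treated cells to half that of control cells during drug incubation, judged from the SRB signal.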
# [9] = system: COLO 205; experiment: Antiproliferative activity against human COLO205 cells by SRB assay; type: functional; how it was run: as §3
# [10] = system: MCF7; experiment: Cytotoxicity against human MCF7 cells; type: cell-based
# [11] = system: NCI-H522; experiment: Antiproliferative activity against human NCI-H522 cells by SRB assay; type: functional; how it was run: as §3
# [12] = system: RPMI-8226; experiment: Antiproliferative activity against human RPMI8226 cells by SRB assay; type: functional; how it was run: as §3
# [13] = system: RPMI-8226; experiment: Cytotoxicity against human RPMI8226 cells; type: cell-based; how it was run: as §2
# [14] = Antiproliferative activity against human Hs 578T cells by SRB assay; type: functional; how it was run: as §3
# [15] = system: KM12; experiment: Antiproliferative activity against human KM12 cells by SRB assay; type: functional; how it was run: as §3
# [16] = molecular target: Histone deacetylase; experiment: Inhibition of HDAC in human HeLa cells using Ac-Arg-Gly-Lys(Ac)-AMC as fluorescent substrate after 20 mins by fluorescence assay; type: cell-based
# [17] = system: PC-3; experiment: Antiproliferative activity against human PC3 cells by SRB assay; type: functional; how it was run: as §3
# [18] = system: CAKI-1; experiment: Antiproliferative activity against human Caki1 cells by SRB assay; type: functional; how it was run: as §3
# [19] = system: NCI/ADR-RES; experiment: Antiproliferative activity against human NCI/ADR-RES cells by SRB assay; type: functional; how it was run: as §3
# [20] = system: RXF 393; experiment: Cytotoxicity against human RXF393 cells; type: cell-based; how it was run: as §2
# [21] = system: MOLT-4; experiment: Cytotoxicity against human MOLT4 cells; type: cell-based
# [22] = system: SK-MEL-5; experiment: Antiproliferative activity against human SK-MEL-5 cells by SRB assay; type: functional; how it was run: as §3
# [23] = system: SK-MEL-28; experiment: Cytotoxicity against human SK-MEL-28 cells; type: cell-based
# [24] = system: SF-295; experiment: Cytotoxicity against human SF295 cells; type: cell-based; how it was run: as §2
# [25] = system: HOP-62; experiment: Antiproliferative activity against human HOP62 cells by SRB assay; type: functional; how it was run: as §3
# [26] = system: HCT-116; experiment: Cytotoxicity against human HCT116 cells; type: cell-based; how it was run: as §2
# [27] = system: UACC-62; experiment: Cytotoxicity against human UACC62 cells; type: cell-based; how it was run: as §1
# [28] = system: MOLT-4; experiment: Antiproliferative activity against human MOLT4 cells by SRB assay; type: functional; how it was run: as §3
# [29] = system: SK-MEL-5; experiment: Cytotoxicity against human SK-MEL-5 cells; type: cell-based
# [30] = system: HCC 2998; experiment: Cytotoxicity against human HCC2998 cells; type: cell-based; how it was run: as §2
# [31] = system: T47D; experiment: Cytotoxicity against human T47D cells; type: cell-based; how it was run: as §1
# [32] = system: NCI/ADR-RES; experiment: Cytotoxicity against human NCI/ADR-RES cells; type: cell-based; how it was run: as §2
# [33] = system: UO-31; experiment: Cytotoxicity against human UO31 cells; type: cell-based; how it was run: as §1
# [34] = system: SNB-75; experiment: Antiproliferative activity against human SNB75 cells by SRB assay; type: functional
# How it was run: (§4)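 Cell growth was tested in the NIH in vitro disease-oriented human tumor cell line screen, which NCI ran for these compounds. Compounds were tested at five concentrations (100, 10, 1.0, 0.1 and 0.01 μM), and growth was read by SRB signal. GI50 is the drug concentration that reduces growth of treated cells to half that of control cells during drug incubation.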
# [35] = system: HOP-92; experiment: Antiproliferative activity against human HOP92 cells by SRB assay; type: functional; how it was run: as §3
# [36] = system: NCI-H522; experiment: Cytotoxicity against human NCI-H522 cells; type: cell-based; how it was run: as §2
# [37] = system: SNB-19; experiment: Antiproliferative activity against human SNB19 cells by SRB assay; type: functional; how it was run: as §3
# [38] = system: OVCAR-4; experiment: Antiproliferative activity against human OVCAR4 cells by SRB assay; type: functional; how it was run: as §3
# [39] = system: IGROV-1; experiment: Antiproliferative activity against human IGROV1 cells by SRB assay; type: functional; how it was run: as §3
# [40] = system: U-251; experiment: Cytotoxicity against human U251 cells; type: cell-based; how it was run: as §1
# [41] = system: HL-60(TB); experiment: Cytotoxicity against human HL-60(TB) cells; type: cell-based
# [42] = system: SNB-75; experiment: Cytotoxicity against human SNB75 cells; type: cell-based; how it was run: as §1
# [43] = system: K562; experiment: Cytotoxicity against human K562 cells; type: cell-based
# [44] = system: NCI-H226; experiment: Antiproliferative activity against human NCI-H226 cells by SRB assay; type: functional; how it was run: as §3
# [45] = system: UACC-257; experiment: Antiproliferative activity against human UACC257 cells by SRB assay; type: functional; how it was run: as §4
# [46] = system: HT-29; experiment: Antiproliferative activity against human HT-29 cells by SRB assay; type: functional; how it was run: as §3
# [47] = system: SK-MEL-2; experiment: Antiproliferative activity against human SK-MEL-2 cells by SRB assay; type: functional; how it was run: as §3
# [48] = system: A549; experiment: Antiproliferative activity against human A549 cells by SRB assay; type: functional; how it was run: as §3
# [49] = system: HL-60(TB); experiment: Antiproliferative activity against human HL-60(TB) cells by SRB assay; type: functional; how it was run: as §2
# [50] = Cytotoxicity against human Hs 578T cells; type: cell-based
# [51] = system: OVCAR-8; experiment: Cytotoxicity against human OVCAR8 cells; type: cell-based
# [52] = system: HCC 2998; experiment: Antiproliferative activity against human HCC2998 cells by SRB assay; type: functional; how it was run: as §3
# [53] = system: OVCAR-8; experiment: Antiproliferative activity against human OVCAR8 cells by SRB assay; type: functional; how it was run: as §3
# [54] = system: OVCAR-3; experiment: Cytotoxicity against human OVCAR3 cells; type: cell-based; how it was run: as §2
# [55] = system: SN12C; experiment: Cytotoxicity against human SN12C cells; type: cell-based; how it was run: as §1
# [56] = system: MDA-MB-468; experiment: Cytotoxicity against human MDA-MB-468 cells; type: cell-based; how it was run: as §2
smiles,measurement,setting,value
O=C(/C=C/c1cn(C(/C=C/c2ccccc2)Cc2ccccc2)nn1)NO (stereo not given),LC50,[1],18.8 µM
same,LC50,[2],12.9 µM
same,LC50,[3],34.2 µM
same,LC50,[4],13.7 µM
same,LC50,[5],8.18 µM
same,LC50,[6],93.7 µM
same,LC50,[7],74.5 µM
same,GI50,[8],0.32 µM
same,GI50,[9],1.1 µM
same,LC50,[10],93.2 µM
same,GI50,[11],0.386 µM
same,GI50,[12],0.743 µM
same,LC50,[13],> 100 µM
same,GI50,[14],0.934 µM
same,GI50,[15],1.93 µM
same,IC50,[16],0.077 µM
same,GI50,[17],1.52 µM
same,GI50,[18],0.44 µM
same,GI50,[19],0.342 µM
same,LC50,[20],7.61 µM
same,LC50,[21],> 100 µM
same,GI50,[22],0.879 µM
same,LC50,[23],9.4 µM
same,LC50,[24],6.56 µM
same,GI50,[25],1.44 µM
same,LC50,[26],5.97 µM
same,LC50,[27],6.34 µM
same,GI50,[28],0.493 µM
same,LC50,[29],5.3 µM
same,LC50,[30],6.12 µM
same,LC50,[31],61.7 µM
same,LC50,[32],> 100 µM
same,LC50,[33],6.57 µM
same,GI50,[34],0.258 µM
same,GI50,[35],1.08 µM
same,LC50,[36],6.36 µM
same,GI50,[37],2 µM
same,GI50,[38],1.75 µM
same,GI50,[39],0.836 µM
same,LC50,[40],5.84 µM
same,LC50,[41],> 100 µM
same,LC50,[42],9.83 µM
same,LC50,[43],> 100 µM
same,GI50,[44],2.44 µM
same,GI50,[45],1.68 µM
same,GI50,[46],0.547 µM
same,GI50,[47],1.89 µM
same,GI50,[48],1.41 µM
same,GI50,[49],0.67 µM
same,LC50,[50],74.6 µM
same,LC50,[51],> 100 µM
same,GI50,[52],1.24 µM
same,GI50,[53],0.63 µM
same,LC50,[54],8.7 µM
same,LC50,[55],> 100 µM
O=C(/C=C/c1ccc(CN(CCO)CCc2c[nH]c3ccccc23)cc1)NO [DACINOSTAT],LC50,[1],31.7 µM
same,LC50,[2],> 100 µM
same,LC50,[3],29.9 µM
same,LC50,[4],94.3 µM
same,LC50,[5],48.9 µM
same,LC50,[6],44.8 µM
same,LC50,[7],56.4 µM
same,GI50,[8],0.251 µM
same,GI50,[9],1.08 µM
same,LC50,[10],> 100 µM
same,GI50,[12],0.523 µM
same,LC50,[13],> 100 µM
same,GI50,[14],0.619 µM
same,GI50,[15],1.04 µM
same,GI50,[17],1.3 µM
same,GI50,[18],0.619 µM
same,GI50,[19],0.18 µM
same,LC50,[20],15.3 µM
same,LC50,[21],86.9 µM
same,GI50,[22],0.271 µM
same,LC50,[23],31.9 µM
same,LC50,[24],6.91 µM
same,GI50,[25],0.502 µM
same,LC50,[26],51.2 µM
same,LC50,[27],6.39 µM
same,GI50,[28],0.311 µM
same,LC50,[29],4.02 µM
same,LC50,[31],> 100 µM
same,LC50,[32],> 100 µM
same,LC50,[33],52.8 µM
same,GI50,[34],0.318 µM
same,GI50,[35],0.199 µM
same,GI50,[37],1.53 µM
same,GI50,[38],3.21 µM
same,GI50,[39],0.187 µM
same,LC50,[40],5.82 µM
same,LC50,[41],> 100 µM
same,LC50,[42],> 100 µM
same,LC50,[43],> 100 µM
same,GI50,[44],1.41 µM
same,GI50,[45],0.393 µM
same,GI50,[46],0.566 µM
same,GI50,[48],1.09 µM
same,GI50,[49],0.249 µM
same,LC50,[56],94.3 µM
same,LC50,[50],> 100 µM
same,LC50,[51],92.5 µM
same,GI50,[53],0.45 µM
same,LC50,[54],51 µM
same,LC50,[55],> 100 µM
